Source: PubChem BioAssay (several laboratories)
Sampled rows, rich in hits. Any-hit rate of the full collection: about 5.1%.
STAT3 activator: increases IL-6 driven STAT3 reporter signal; U3A cells, IL-6 STAT3-luciferase reporter, luminescence; 100% = signal with IL-6 EC80 alone; activation (% of control), % at 5.6 µM; hit rate 0.91% among 190,000; AID 871;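 active = activation above the screen-wide mean of compound activation plus 3 SD, cut at about 130% in these data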;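 also: 0% = background luminescence of wells with medium and substrate only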
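Material: STAT3-luciferase reporter U3A cells; Probe or stimulus: IL-6 (33 ng/mL); Incubation: compound pre-incubation 1 h before IL-6, then 6 h stimulation at 37 °C; Technique: luminescence from STAT3-driven luciferase reporter; Evaluation: % activation versus median of IL-6-stimulated wells; Controls: IL-6-only high control.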
STAT3 inh: inhibitors of IL-6 induced STAT3 signaling; AID 862; hit rate 0.89% among 190,000; inhibition, % at 5.5 µM; U3A cells, IL-6 STAT3-luciferase reporter, luminescence; host cell line lacks STAT1;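 active = inhibition above the mean inhibition across all screened compounds plus 3 SD, cut at about 44% in these data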;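 also: 0% = DMSO only wells and 100% = 100 µM nifuroxazide control wells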
STAT1 activator: STAT1 signaling activation; activation (% of control), % at 5.5 µM; hit rate 2.6% among 200,000; NIH 3T3 STAT1-luciferase reporter, IFN-gamma, luminescence; 100% = IFN-gamma alone, no compound;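 active = activation above the screen-wide mean activation plus 3 SD, cut at about 130% in these data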;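 also: raw ratio to IFN-gamma control signal so 100% means no change and 0% no light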
STAT1 blocker: STAT1 signaling inhibition; inhibition, % at 5.5 µM; NIH 3T3 STAT1-luciferase reporter, IFN-gamma, luminescence; hit rate 0.35% among 200,000;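 active = inhibition above a set limit, the mean inhibition across all tested compounds plus 3 SD, cut at about 34% in these data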;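 also: 0% = IFN-gamma with DMSO and 100% = IFN-gamma with 300 µM nifuroxazide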
APP 5'UTR act: APP 5'UTR luciferase reporter activation; SH-SY5Y APP 5'UTR luciferase reporter, luminescence; zero percent = DMSO vehicle wells; activation, % at 2 µM; hit rate 1% among 190,000;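 active = activation above a set limit, based on mean plus 3 SD of controls, cut at about 140% in these data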
NF-kB neuron act: compounds increasing NF-kB expression in human neuronal cells | NF-kB reporter expression; hits give high values | fold change at 12.5 µM | hit rate 1.6% among 190,000 | AID 1239; in the data active = fold change above about 3.3
STAT1 act conf: STAT1 activation, confirmation assay | AID 1262 | hit rate 97% among 1,200 | shares compounds with STAT1 activator | NIH 3T3 STAT1-luciferase reporter, IFN-gamma potentiation, luminescence; 100% = IFN-gamma EC80 alone, no compound | activation (% of control), % at 5.7 µM;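 active = activation above a set limit carried over from the earlier primary STAT1 screen, cut at about 140% in these data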;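 also: simple ratio to median IFN-gamma plus DMSO wells so 0% means no light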
NFkB act: NF-kappaB activation in STAT1 activator counter-screen; shares compounds with STAT1 activator; HEK293T NF-kB luciferase reporter, TNF-alpha stimulated, luminescence; 100% = TNF-alpha with vehicle only; activation (% of control), % at 5.7 µM; hit rate 43% among 1,200;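 active = activation above the mean of solvent-only control wells plus 3 SD, set per campaign, cut at about 130% in these data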;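 also: TNF-alpha given at a submaximal dose yielding about 80% of full reporter signal; values are well signal over median control so 100% means no change and 0% no light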
STAT3 act STAT1c: human STAT3 activation in STAT1 activator counter-screen. U3A cells STAT3-luciferase reporter, IL-6, luminescence; cells lack STAT1; 100 = IL-6 alone, no compound effect. activation (% of control), % at 5.7 µM. hit rate 46% among 1,200. shares compounds with STAT1 activator. AID 1316;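 active = activation above the solvent-only control well mean plus 3 SD, set per plate batch, cut at about 110% in these data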;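 also: 0% = no luminescence and 100% = median IL-6 plus DMSO wells; higher means more STAT3 reporter activation so hits are non-selective activators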
* hit, by the source's call; . = not tested or not shown.

SMILES | STAT3 activator | STAT3 inh | STAT1 activator | STAT1 blocker | APP 5'UTR act | NF-kB neuron act | STAT1 act conf | NFkB act | STAT3 act STAT1c
O=C(NCCc1cccs1)c1ccc(Cl)c(Cl)c1 | 98 | 3 | 159* | -62 | 63 | 3.8* | 164* | 130 | 107
Cc1ccc2nc(/C=C/c3cccc(F)c3)ccc2c1 | 99 | 6 | 194* | -107 | 214* | 7.4* | 259* | 150* | 116*
CCCc1ccc(-c2cc(NC(=O)CSc3nnc(N)s3)n(-c3ccccc3)n2)cc1 | 109 | -16 | 159* | -65 | 97 | 4.4* | 189* | 134* | 111*
C/C(CC(=O)Nc1ccc(F)cc1)=N\NC(=O)c1ccccn1 | 100 | 8 | 126 | -28 | 91 | 1.3 | . | . | .
c1ccc(CSc2ccc(-c3cccs3)nn2)cc1 | 92 | 11 | 165* | -72 | 124 | 4.8* | 184* | 134* | 99
CCCCOC(=O)Nc1ccc(N2CCOCC2)cc1 | 102 | -1 | 121 | -23 | 65 | 2 | . | . | .
COCCN(Cc1cc2cc(C)c(C)cc2nc1Cl)C(=O)N1CCOCC1 | 94 | 10 | 94 | 6 | -10 | 1 | . | . | .
O=C(CCc1nnc(C2(c3ccc(Cl)cc3)CCC2)o1)NCCCn1cccn1 | 105 | -2 | 109 | -12 | 19 | 1.3 | . | . | .
N#Cc1c(/N=C/N2CCOCC2)sc2c1CCCCC2 | 112 | -9 | 155* | -60 | 123 | 4.9* | 194* | 131 | 126*
Cc1nn(C)c(C(=O)N/N=C/c2cc3c(cc2Br)OCO3)c1Br | 100 | 1 | 99 | 1 | -2 | 1.1 | . | . | .
CCOC(=O)Cc1csc(NC(=O)c2ccc(S(=O)(=O)N3CCOCC3)cc2)n1 | 95 | 10 | 95 | 3 | 16 | 1 | . | . | .
O/N=C/c1ccc(OCc2ccccc2)c(Br)c1 | 108 | -7 | 162* | -70 | 131 | 6.7* | 188* | 132 | 123*
Cc1cc(=O)oc2cc(OCC(=O)OC(C)C(=O)NC3CCCC3)ccc12 (stereo not drawn) | 96 | 7 | 101 | -4 | 20 | 1 | . | . | .
CC1Cc2ccccc2N1C(=O)/C=C/c1cccc(F)c1 (stereo not drawn) | 99 | 6 | 158* | -62 | 189* | 6.3* | 202* | 141* | 106
C(=C\c1ccccc1)/C=N/Nc1nc2ccccc2s1 | 130 | -32 | 158* | -65 | 179* | 3 | 238* | 141* | 129*
O=C(Nc1cnc2ccccc2c1)N1CCOCC1 | 104 | 1 | 112 | -13 | 14 | 1.7 | . | . | .
COc1ccc(C)cc1N(CC(=O)N1CCc2ccccc2C1)S(C)(=O)=O | 103 | -1 | 105 | -8 | -3 | 1.1 | . | . | .
O=C(COC(=O)c1ccccc1[N+](=O)[O-])Nc1cc(S(=O)(=O)N2CCOCC2)ccc1N1CCCC1 | 103 | -2 | 97 | 1 | 20 | 0.87 | . | . | .
O=C(CCCN1C(=O)CCC1=O)Nc1ccc2c(c1)OCO2 | 95 | 10 | 99 | 1 | 15 | 1.3 | . | . | .
Cc1onc(-c2c(F)cccc2Cl)c1C(=O)NC(=S)NCc1cccnc1 | 90 | 19 | 104 | -5 | 10 | 0.91 | . | . | .
CCCOC(=O)Nc1ccc(N2CCCCC2)cc1 | 75 | 30 | 154* | -49 | 95 | 5.1* | 177* | 115 | 100
COc1cc2c(C(=O)N3CCN(c4ccccc4F)CC3)cn(C)c(=O)c2cc1OC | 94 | 8 | 88 | 14 | 2 | 1.3 | . | . | .
COc1ccc(Cn2c(C3CC3)nc3ccc(NC(C)=O)cc3c2=O)cc1 | 118 | -12 | 169* | -75 | 142* | 4.3* | 213* | 143* | 134*
O=C(Cc1c(F)cccc1Cl)Nc1ccc(S(=O)(=O)NCC2CCCO2)cc1 (stereo not drawn) | 106 | -4 | 98 | 1 | 0 | 1 | . | . | .
c1ccc2sc(Nc3nc4cc5c(cc4s3)OCO5)nc2c1 | 100 | 0 | 187* | -98 | 195* | 4.7* | 264* | 149* | 124*
SMILES | STAT3 activator | STAT3 inh | STAT1 activator | STAT1 blocker | APP 5'UTR act | NF-kB neuron act | STAT1 act conf | NFkB act | STAT3 act STAT1c
O=C(NC(=S)Nn1cnnc1)c1cccc(Br)c1 | 95 | 6 | 92 | 9 | -9 | 1.6 | . | . | .
O=[N+]([O-])c1ccccc1-c1nc(-c2ccc(Br)o2)no1 | 106 | -7 | 170* | -79 | 160* | 0.99 | 200* | 132 | 137*
Cc1ccc(NC(=O)c2ccc(OC(=O)COc3ccc(Cl)cc3C)cc2)cc1 | 104 | -8 | 159* | -66 | 88 | 1.4 | 167* | 128 | 119*
Cc1ccc(C(=O)CC(Nc2ccc(F)cc2)c2ccccc2)cc1 (stereo not drawn) | 100 | 3 | 100 | 1 | 18 | 0.92 | . | . | .
Brc1ccccc1/C=N/Nc1ccc2ccccc2n1 | 128 | -25 | 158* | -64 | 119 | 9.4* | 191* | 120 | 146*
O=C(Cc1nc(=O)c2ccccc2s1)Nc1ccccc1 | 103 | 4 | 157* | -63 | 189* | 5.8* | 274* | 145* | 122*
CC1CCCCN1C(=S)Nc1ccc2nc3n(c(=O)c2c1)CCCCC3 (stereo not drawn) | 104 | -4 | 105 | -5 | 11 | 1.1 | . | . | .
O=C(O)/C=C/C(=O)Nc1ccc(OC(F)F)cc1 | 106 | -6 | 104 | -8 | -9 | 1.1 | . | . | .
Cc1ccc(-c2cc3ccccc3nc2N2CCCC2)cc1 | 111 | -8 | 98 | 3 | 11 | 1.1 | . | . | .
COc1ccccc1-c1nn2c(-c3ccco3)nnc2s1 | 90 | 13 | 172* | -79 | 44 | 1.4 | 192* | 138* | 108
CCOc1ccc(C(=O)N(c2ccccn2)C2CCCCC2)cc1 | 100 | -1 | 85 | 16 | -4 | 1.3 | . | . | .
COc1cccc(C2C(C(C)=O)=C(O)C(=O)N2CCNCCO)c1 (stereo not drawn) | 99 | 7 | 98 | 2 | -3 | 1 | . | . | .
O=C(CN1C(=O)S/C(=C\c2ccccc2)C1=O)NNC(=O)c1ccccc1O | 102 | -4 | 96 | 4 | -5 | 1.1 | . | . | .
Cc1ccc2c(N)c(C(=O)N(c3ccccc3)c3ccccc3)sc2n1 | 93 | 10 | 102 | -5 | 5 | 1 | . | . | .
O=C(NC(=S)Nc1ncccn1)c1ccc(Cl)cc1Cl | 111 | -10 | 174* | -80 | 36 | 2.2 | 218* | 131 | 110
CS(=O)(=O)c1cnc2c(-c3ccsc3)cnn2c1N | 92 | 13 | 157* | -65 | 109 | 2.6 | 171* | 121 | 111*
